# Assay results as given in PubChem BioAssay AID602425 (Sanford-Burnham Center for Chemical Genomics, 2012).
# The source made the active and inactive calls.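 Rule for the calls: active = IC50 of 80 µM or lower; inactive = the rest.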
# Target: glucose-6-phosphate dehydrogenase-6-phosphogluconolactonase (PfGluPho) [Plasmodium falciparum 3D7]
# Experiment: PfG6PD enzyme inhibitors, kinetic orthogonal readout, SAR follow-up, orthogonal assay for PfG6PD antimalarial inhibitor project, biochemical, kinetic direct NADPH detection, set 3 (AID 602425)
# Conditions: recombinant PfG6PDH, direct NADPH fluorescence kinetic
# Method in brief: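 Test system: PfG6PDH, the glucose-6-phosphate dehydrogenase of Plasmodium falciparum | Quantity: PfG6PDH at 0.2 µg/mL final | Also added: Glucose-6-phosphate 20 µM plus NADP 3 µM, final amounts | Dosing: Test compounds in dose-response series | Timing: Fluorescence reads repeated every 5 min | Detection: NADPH fluorescence, 340 nm excitation, 450 nm emission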
row,SMILES,IC50
1,CCCCN1CCCC1CNC(=O)c1ccc2c(c1)NC(=O)c1ccccc1S2 (configuration not stated),18.5 µM
2,CCN1CCC[C@@H]1CNC(=O)c1ccc2c(c1)NC(=O)c1cccc(C)c1S2,0.212 µM
3,CCN1CCC[C@@H]1CNC(=O)c1ccc2c(c1)NC(=O)c1cc(F)ccc1S2,49.1 µM
4,CCCN1CCCCC1CNC(=O)c1ccc2c(c1)NC(=O)c1ccccc1S2 (configuration not stated),62.6 µM
5,O=C(NC[C@H]1CCCN1)c1ccc2c(c1)NC(=O)c1ccccc1S2,40.3 µM
6,CCCCCCN1CCCC1CNC(=O)c1ccc2c(c1)NC(=O)c1ccccc1S2 (configuration not stated),42.2 µM
7,CCCN1CCC[C@@H]1CNC(=O)c1ccc2c(c1)NC(=O)c1ccccc1S2,11.4 µM
8,O=C(NCC1CCCCN1)c1ccc2c(c1)NC(=O)c1ccccc1S2 (configuration not stated),41.4 µM
9,CN1CCC(NC(=O)c2ccc3c(c2)NC(=O)c2ccccc2S3)C1 (configuration not stated),> 80 µM (inactive)
10,CCN1CCC(NC(=O)c2ccc3c(c2)NC(=O)c2ccccc2S3)C1 (configuration not stated),> 80 µM (inactive)
11,CCN1CCC[C@@H]1CNC(=O)c1ccc2c(c1)NC(=O)c1ccc(F)cc1S2,4.34 µM
12,CN1CCCCC1CNC(=O)c1ccc2c(c1)NC(=O)c1ccccc1S2 (configuration not stated),71.4 µM
13,CN1CCCC1CNC(=O)c1ccc2c(c1)NC(=O)c1ccccc1S2 (configuration not stated),23.3 µM
14,CCN1CCC[C@@H]1CNC(=O)c1ccc2c(c1)NC(=O)c1cc(C)ccc1S2,24.4 µM
15,CCN1CCCCC1CNC(=O)c1ccc2c(c1)NC(=O)c1ccccc1S2 (configuration not stated),> 80 µM (inactive)
16,CCN1CCC[C@@H]1CNC(=O)c1ccc2c(c1)NC(=O)c1ccccc1N2,> 80 µM (inactive)
17,CCCN1CCC(NC(=O)c2ccc3c(c2)NC(=O)c2ccccc2S3)C1 (configuration not stated),> 80 µM (inactive)
